Assay results taken from ChEMBL document CHEMBL3232890, “Novel structural hybrids of pyrazolobenzothiazines with benzimidazoles as cholinesterase inhibitors” (Eur J Med Chem, 2014).
Counter-ions that a name gives are not always drawn.

Assays:
[1] = Inhibition of electric eel AChE type VI-S using acetylthiocholine iodide as substrate preincubated with enzyme for 10 mins prior to substrate challenge for 15 mins by Ellman's method; parameters: species or system Electrophorus electricus
Method in brief: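 Enzyme was EeAChE at 0.5 U/mg or equine BuChE at 3.4 U/mg, diluted in Tris-HCl with 0.1% BSA. Eight to ten serial dilutions were preincubated for 10 min at 25 °C, then incubated for 15 min at 25 °C, and read at 405 nm in triplicate. IC50 came from linear regression.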

Cholinesterase = Cholinesterase (Equus caballus, UniProt P81908); test: Inhibition of BuChE in equine serum using butyrylthiocholine chloride as substrate preincubated with enzyme for 10 mins prior to substrate challenge for 15 mins by Ellman's method
Cholinesterase, sequence (P81908 whole entry): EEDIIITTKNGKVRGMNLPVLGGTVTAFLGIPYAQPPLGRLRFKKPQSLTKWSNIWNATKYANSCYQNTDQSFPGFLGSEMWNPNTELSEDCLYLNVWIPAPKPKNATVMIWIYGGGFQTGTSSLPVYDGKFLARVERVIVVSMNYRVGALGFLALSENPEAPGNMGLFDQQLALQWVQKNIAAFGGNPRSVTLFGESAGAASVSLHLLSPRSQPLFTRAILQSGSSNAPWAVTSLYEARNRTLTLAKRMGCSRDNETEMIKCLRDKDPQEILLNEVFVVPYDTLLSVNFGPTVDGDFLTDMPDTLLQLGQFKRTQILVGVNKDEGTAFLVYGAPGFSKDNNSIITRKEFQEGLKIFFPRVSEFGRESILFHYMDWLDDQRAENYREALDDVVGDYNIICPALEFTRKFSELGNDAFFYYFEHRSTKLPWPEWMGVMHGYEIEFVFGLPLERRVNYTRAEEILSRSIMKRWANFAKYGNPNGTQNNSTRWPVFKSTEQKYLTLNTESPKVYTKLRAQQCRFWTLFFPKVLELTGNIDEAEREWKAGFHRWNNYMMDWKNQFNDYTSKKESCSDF

[2] = molecular target: Cholinesterase (Equus caballus) (UniProt P81908); test: Inhibition of BuChE in equine serum using butyrylthiocholine chloride as substrate at 500 uM preincubated with enzyme for 10 mins prior to substrate challenge for 15 mins by Ellman's method
Cholinesterase (Equus caballus), sequence (P81908 whole entry): as above
Method in brief: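 The compound was added from DMSO (1% final) at 0.5 mM final. Enzyme and compound were preincubated for 10 min at 25 °C, then incubated for 15 min at 25 °C, and absorbance was read at 405 nm. Blanks lacked enzyme or substrate.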

Compound	IC50 [1] [µM]	IC50 (Cholinesterase) [µM]	inhibition [2] [%]
Cc1c2c(nn1-c1ccc(-c3nc4cc(C(=O)O)ccc4[nH]3)cc1)-c1ccccc1S(=O)(=O)N2C	1.13	0.026	–
Cc1cc2nc(-c3ccc(-n4nc5c(c4-c4ccccc4)N(C)S(=O)(=O)c4ccccc4-5)cc3)[nH]c2cc1C	3.82	–	34.1
Cc1cc2nc(-c3ccc(-n4nc5c(c4C)N(C)S(=O)(=O)c4ccccc4-5)cc3)[nH]c2cc1C	0.041	0.273	–
Cc1ccc2[nH]c(-c3ccc(-n4nc5c(c4-c4ccccc4)N(C)S(=O)(=O)c4ccccc4-5)cc3)nc2c1	0.122	–	31.8
COc1cc2c(cc1OC)C(=O)C(CC1CCN(Cc3ccccc3)CC1)C2 (configuration not stated) [DONEPEZIL HYDROCHLORIDE]	0.032	–	–
CCOC(=O)c1ccc2[nH]c(-c3ccc(-n4nc5c(c4C)N(C)S(=O)(=O)c4ccccc4-5)cc3)nc2c1	0.993	–	29.5
Cc1c2c(nn1-c1ccc(-c3nc4cc(Cl)ccc4[nH]3)cc1)-c1ccccc1S(=O)(=O)N2C	1.02	–	38.7
Cc1ccc2[nH]c(-c3ccc(-n4nc5c(c4C)N(C)S(=O)(=O)c4ccccc4-5)cc3)nc2c1	7.53	0.041	–
CCOC(=O)c1ccc2[nH]c(-c3ccc(-n4nc5c(c4-c4ccccc4)N(C)S(=O)(=O)c4ccccc4-5)cc3)nc2c1	0.013	0.18	–
Cc1c2c(nn1-c1ccc(-c3nc4cncnc4[nH]3)cc1)-c1ccccc1S(=O)(=O)N2C	1.95	–	35.5
Cc1c2c(nn1-c1ccc(-c3nc4cc(Br)ccc4[nH]3)cc1)-c1ccccc1S(=O)(=O)N2C	0.541	0.049	–
CN1c2c(nn(-c3ccc(-c4nc5ccccc5[nH]4)cc3)c2-c2ccccc2)-c2ccccc2S1(=O)=O	0.011	0.043	–
CN1c2c(nn(-c3ccc(-c4nc5cc(Cl)ccc5[nH]4)cc3)c2-c2ccccc2)-c2ccccc2S1(=O)=O	3.02	9.94	–
CN1c2c(nn(-c3ccc(-c4nc5cc(C(=O)O)ccc5[nH]4)cc3)c2-c2ccccc2)-c2ccccc2S1(=O)=O	6.11	4.62	–
Cc1c2c(nn1-c1ccc(-c3nc4cc([N+](=O)[O-])ccc4[nH]3)cc1)-c1ccccc1S(=O)(=O)N2C	0.492	–	38.5
COc1ccc2[nH]c(-c3ccc(-n4nc5c(c4C)N(C)S(=O)(=O)c4ccccc4-5)cc3)nc2c1	1.14	6.92	–
CN1c2c(nn(-c3ccc(-c4nc5cc([N+](=O)[O-])ccc5[nH]4)cc3)c2-c2ccccc2)-c2ccccc2S1(=O)=O	7.94	–	30.7
CN(C)C(=O)Oc1cccc([N+](C)(C)C)c1 [NEOSTIGMINE]	22.2	49.6	–
Cc1c2c(nn1-c1ccc(-c3nc4ccccc4o3)cc1)-c1ccccc1S(=O)(=O)N2C	6.92	0.017	–
CN1c2c(nn(-c3ccc(-c4nc5cc(Br)ccc5[nH]4)cc3)c2-c2ccccc2)-c2ccccc2S1(=O)=O	6.9	3.23	–
COc1ccc2[nH]c(-c3ccc(-n4nc5c(c4-c4ccccc4)N(C)S(=O)(=O)c4ccccc4-5)cc3)nc2c1	7.13	–	37.3
CN1c2c(nn(-c3ccc(-c4nc5cncnc5[nH]4)cc3)c2-c2ccccc2)-c2ccccc2S1(=O)=O	5.22	1.33	–
CN1c2c(nn(-c3ccc(-c4nc5ccccc5o4)cc3)c2-c2ccccc2)-c2ccccc2S1(=O)=O	0.054	–	36.5
Cc1c2c(nn1-c1ccc(-c3nc4ccccc4[nH]3)cc1)-c1ccccc1S(=O)(=O)N2C	2.91	0.043	–
